Assay results published in ChEMBL document CHEMBL1123198, “Stereoselective syntheses of the trans-decahydroquinoline-5-carboxylic acid epimers. Diastereomeric zwitterionic probes of gamma-aminobutyric acid related biological properties in vitro and in vivo” (1986).

Assays:
Mus musculus [1] = experiment: Convulsant effect on ICV administration in mice at 25microg, 0/5 mice affected; type: functional
In short: (§1)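 Mice under halothane anaesthesia got a 4 µL injection into the left ventricle at 25, 50 or 100 µg, with saline controls. Mice sat in a 1-L beaker and were watched for seizures from 2 min after injection, and for behaviour over 40 min. A seizure counted when tonic-clonic convulsions occurred and the mouse fell on its flank. Read-out: mice convulsing/mice tested, and seizure duration in min (mean ± SEM).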

Mus musculus [2] = experiment: Reversal of convulsant effect by Diazepam pretreatment (2 mg/kg) at 100 ug ICV dose, 4/4 mice affected; type: functional
Mus musculus [3] = experiment: Convulsant effect on ICV administration in mice at 100 ug; type: functional; in short: as §1
Mus musculus [4] = experiment: Convulsant effect on ICV administration in mice at 50microg, 1/6 mice affected; type: functional; in short: as §1
[5] = target: T1, GABA-A receptor; anion channel (Rattus norvegicus) (UniProt O09028+P15431+P18506+P18508+P19969+P20236+P23574+P23576+P28471+P28473+P30191+P62813+P63079+P63138+Q91ZM7+Q9ES14); experiment: Displacement of GABA activated [3H]diazepam binding in rat brain membranes; type: cell membranes
In short: (§2)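 [3H]Diazepam binding, alone and GABA-activated, was measured in brain membranes. Nonspecific binding was taken with 1 µM unlabelled diazepam. Values are means of two experiments, each in duplicate.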

[6] = target: T1, GABA-A receptor; anion channel (Rattus norvegicus); experiment: Displacement of [35S]TBPS from GABA-A receptor of rat brain membranes; type: cell membranes; design: concentration or dose not given beside the values; conditions: Membrane
In short: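 [35S]TBPS binding assay with nonspecific binding defined by 10 µM unlabelled TBPS. Values are means of two experiments, each in duplicate.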

[7] = target: GABA transporter (Rattus norvegicus) (UniProt P31647+P23978+P31646+P48056); experiment: Inhibition of [3H]GABA uptake from rat brain membranes; type: functional, cell membranes; conditions: Membrane, concentration not given here
In short: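 High-affinity [3H]GABA uptake was measured into rat brain synaptosomes. Values are means of two experiments.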

[8] = target: T1, GABA-A receptor; anion channel (Rattus norvegicus); experiment: Displacement of [3H]-GABA from Gamma-aminobutyric acid A receptor in rat brain membranes; type: cell membranes; design: concentration or dose not given beside the values
In short: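 GABA-A binding used [3H]GABA as ligand, with nonspecific binding taken in 1 mM unlabelled GABA. Values are means of three experiments, each in duplicate; standard error of the means was below 10%.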

[9] = target: GABA B receptor (Rattus norvegicus) (UniProt Q9Z0U4+O88871); experiment: Displacement of [3H]-GABA from Gamma-aminobutyric acid type B receptor in rat brain membranes; type: cell membranes; design: concentration or dose not given beside the values
In short: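 GABA-B binding: rat brain membranes were incubated with [3H]GABA plus 40 µM isoguvacine to block GABA-A sites. Nonspecific binding was defined with 100 µM baclofen. Values are means of three experiments, each in duplicate; standard errors were below 20%.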

[10] = target: T1, GABA-A receptor; anion channel (Rattus norvegicus); experiment: Displacement of [3H]diazepam binding in rat brain membranes; type: cell membranes; design: unit not given here; in short: as §2
Mus musculus [11] = organism: Mus musculus; experiment: Reversal of convulsant effect by Diazepam pretreatment at 100 ug ICV dose, 5/5 mice affected; type: functional
Mus musculus [12] = experiment: Reversal of convulsant effect by Diazepam pretreatment (5 mg/kg) at 100 ug ICV dose, 5/5 mice affected; type: functional
Mus musculus [13] = experiment: Reversal of convulsant effect by Diazepam pretreatment (10 mg/kg) at 100 ug ICV dose, 0/6 mice affected; type: functional
Mus musculus [14] = experiment: Convulsant effect on ICV administration in mice at 100microg, 5/5 mice affected; type: functional; in short: as §1
Mus musculus [15] = experiment: Convulsant effect on ICV administration in mice at 50 ug; type: functional; in short: as §1
Rattus norvegicus = organism: Rattus norvegicus; experiment: Cyclic AMP accumulation in Rat brain cerebral cortical slices by the compound, activity expressed as % conversion; type: functional
In short: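 Rat cerebral cortical slices were used for cAMP accumulation. cAMP was isolated by double-column chromatography. Values are means of two experiments, each run in duplicate.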

[16] = target: T1, GABA-A receptor; anion channel (Rattus norvegicus); conditions: Brain, Brain membranes
[17] = target: T1, GABA-A receptor; anion channel (Rattus norvegicus); conditions: Brain, Brain membranes; remark: listed apart in the source
[18] = target: T1, GABA-A receptor; anion channel (Rattus norvegicus); experiment: Displacement of GABA activated [3H]diazepam binding in rat brain membranes at 100 uM; type: cell membranes; in short: as §2
[19] = target: T1, GABA-A receptor; anion channel (Rattus norvegicus); experiment: Displacement of [3H]diazepam binding to rat brain membranes at 100 uM concentration; type: cell membranes; conditions: Membrane; in short: as §2
Mus musculus [20] = experiment: Reversal of convulsant effect by Diazepam pretreatment (5 mg/kg) at 100 ug ICV dose, 4/4 mice affected; type: functional
Mus musculus [21] = experiment: Reversal of convulsant effect by Diazepam pretreatment (10 mg/kg) at 100 ug ICV dose, 0/5 mice affected; type: functional
Mus musculus [22] = experiment: Reversal of convulsant effect by Diazepam pretreatment (2 mg/kg) at 100 ug ICV dose, 5/5 mice affected; type: functional
Mus musculus [23] = experiment: Convulsant effect on ICV administration in mice at 50microg, 5/5 mice affected; type: functional; in short: as §1

GABA transporter (Rattus norvegicus), sequence (P31646 whole entry, looked up): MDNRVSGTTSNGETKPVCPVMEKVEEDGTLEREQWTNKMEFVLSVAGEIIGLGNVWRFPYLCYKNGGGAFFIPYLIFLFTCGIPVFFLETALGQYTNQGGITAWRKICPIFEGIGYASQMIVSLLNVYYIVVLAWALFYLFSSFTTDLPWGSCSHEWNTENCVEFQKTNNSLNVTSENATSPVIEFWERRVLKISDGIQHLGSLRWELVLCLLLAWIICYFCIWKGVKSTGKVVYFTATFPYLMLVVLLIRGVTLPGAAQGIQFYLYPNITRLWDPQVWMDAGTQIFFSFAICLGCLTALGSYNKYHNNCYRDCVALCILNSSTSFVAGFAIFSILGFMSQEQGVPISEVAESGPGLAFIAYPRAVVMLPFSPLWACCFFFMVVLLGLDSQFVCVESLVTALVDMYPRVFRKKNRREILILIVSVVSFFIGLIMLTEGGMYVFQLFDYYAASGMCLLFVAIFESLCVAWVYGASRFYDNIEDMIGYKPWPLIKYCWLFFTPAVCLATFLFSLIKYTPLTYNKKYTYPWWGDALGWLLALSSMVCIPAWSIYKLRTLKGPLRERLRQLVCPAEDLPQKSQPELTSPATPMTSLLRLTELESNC
GABA transporter (Rattus norvegicus), sequence (P31647 whole entry, looked up): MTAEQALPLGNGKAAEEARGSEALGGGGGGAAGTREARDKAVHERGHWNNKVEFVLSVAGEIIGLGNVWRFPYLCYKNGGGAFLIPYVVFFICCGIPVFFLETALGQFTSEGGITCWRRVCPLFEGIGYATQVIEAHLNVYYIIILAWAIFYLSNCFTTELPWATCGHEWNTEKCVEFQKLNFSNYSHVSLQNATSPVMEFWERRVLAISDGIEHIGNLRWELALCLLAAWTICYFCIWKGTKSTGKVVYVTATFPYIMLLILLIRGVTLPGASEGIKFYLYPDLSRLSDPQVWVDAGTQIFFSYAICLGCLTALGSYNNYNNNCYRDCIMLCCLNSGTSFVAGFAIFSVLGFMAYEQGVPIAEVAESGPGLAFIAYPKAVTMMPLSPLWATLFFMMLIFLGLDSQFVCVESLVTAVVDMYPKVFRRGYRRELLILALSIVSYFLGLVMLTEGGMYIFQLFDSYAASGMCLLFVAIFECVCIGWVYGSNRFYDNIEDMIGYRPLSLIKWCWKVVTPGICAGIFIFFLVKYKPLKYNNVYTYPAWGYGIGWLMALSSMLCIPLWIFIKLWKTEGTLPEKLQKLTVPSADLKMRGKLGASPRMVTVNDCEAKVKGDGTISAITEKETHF
GABA transporter (Rattus norvegicus), sequence (P48056 whole entry, looked up): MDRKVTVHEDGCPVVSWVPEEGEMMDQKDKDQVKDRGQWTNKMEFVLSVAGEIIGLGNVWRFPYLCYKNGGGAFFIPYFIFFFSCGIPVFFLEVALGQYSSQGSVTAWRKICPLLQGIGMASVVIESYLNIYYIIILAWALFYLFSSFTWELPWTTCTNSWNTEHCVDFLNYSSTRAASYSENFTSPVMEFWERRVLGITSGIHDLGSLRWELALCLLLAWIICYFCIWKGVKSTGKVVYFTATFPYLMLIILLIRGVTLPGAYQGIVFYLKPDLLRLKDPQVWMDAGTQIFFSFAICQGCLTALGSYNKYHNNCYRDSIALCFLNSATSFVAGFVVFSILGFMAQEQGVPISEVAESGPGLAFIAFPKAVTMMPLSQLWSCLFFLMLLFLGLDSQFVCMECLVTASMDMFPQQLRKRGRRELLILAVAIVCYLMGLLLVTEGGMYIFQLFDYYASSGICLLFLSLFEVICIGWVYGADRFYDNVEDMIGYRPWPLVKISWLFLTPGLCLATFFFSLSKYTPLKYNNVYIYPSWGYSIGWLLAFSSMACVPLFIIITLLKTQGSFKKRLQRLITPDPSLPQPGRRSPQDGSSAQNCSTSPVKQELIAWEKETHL

`O=C(O)C1CCCC2NCCCC21` (trans isomer) was tested, and the Tonic-clonic seizure (Mus musculus [1]) was 0, the Tonic-clonic seizure (Mus musculus [2]) was 4 and the Duration of seizure (Mus musculus [3]) was 11.7 min. For the same compound, the Tonic-clonic seizure (Mus musculus [4]) was 1, the Binding affinity (spec bound mg-1) [5] was 65.5 and the Displacement [6] was < 5%. For the same compound, the inhibition [7] was < 5%, the Displacement [8] was 43% and the Displacement [9] was 38%. It also gave a Binding affinity (spec bound mg-1) [10] of 35, a Tonic-clonic seizure (Mus musculus [11]) of 5 and a Tonic-clonic seizure (Mus musculus [12]) of 5. For the same compound, the Tonic-clonic seizure (Mus musculus [13]) was 0, the Tonic-clonic seizure (Mus musculus [14]) was 5 and the Duration of seizure (Mus musculus [15]) was 0.8 min.

Work on `CC(C)NCC(O)c1ccc(O)c(O)c1.NCC(CC(=O)O)c1ccc(Cl)cc1.O=C(O)C1CCCC2NCCCC21` (stereo not given) yielded a Conversion (Rattus norvegicus) of 2.65%.

With `CC(C)NCC(O)c1ccc(O)c(O)c1.O=C(O)[C@@H]1CCCC2NCCCC21` (stereo in doubt; form 5) the Conversion (Rattus norvegicus) was 0.8%.

Compound `C=C(C)[C@@H]1[C@H]2OC(=O)[C@@H]1[C@]1(O)C[C@H]3O[C@]34C(=O)O[C@H]2[C@]14C` has a Displacement [6] of 90%.

Compound `CC(C)NCC(O)c1ccc(O)c(O)c1.NCC(CC(=O)O)c1ccc(Cl)cc1.O=C(O)[C@@H]1CCCC2NCCCC21` (stereo in doubt; form 3) has a Conversion (Rattus norvegicus) of 2.81%.

`CC(C)NCC(O)c1ccc(O)c(O)c1.NCC(CC(=O)O)c1ccc(Cl)cc1` (stereo not given) showed a Conversion (Rattus norvegicus) of 2.56%.

Compound `NCCCC(=O)O` has a Displacement [8] of 100%, a Displacement [9] of 100% and a Binding affinity (spec bound mg-1) [16] of 55.4.

For `O=C(O)[C@@H]1CCCC2NCCCC21` (stereo in doubt; form 2), the Binding affinity (spec bound mg-1) [5] was 59.4, the Displacement [6] was < 5% and the inhibition [7] was 15%. The Displacement [8] was < 10%, the Displacement [9] was < 10% and the Binding affinity (spec bound mg-1) [10] was 32.

For `CN1C(=O)CN=C(c2ccccc2)c2cc(Cl)ccc21`, the Binding affinity (spec bound mg-1) [10] was 29.3.

In the case of `O=C(O)[C@@H]1CCCC2NCCCC21` (stereo in doubt; 3) [listing 1 of 2 here], the Binding affinity (spec bound mg-1) [5] is reported as 59.1, the Displacement [6] is reported as < 5% and the inhibition [7] is reported as < 5%. For the same compound, the Displacement [8] was < 10%, the Displacement [9] was < 10% and the Binding affinity (spec bound mg-1) [10] was 28.8.

Compound `CC(C)NCC(O)c1ccc(O)c(O)c1.O=C(O)[C@@H]1CCCC2NCCCC21` (stereo not given) has a Binding affinity (spec bound mg-1) [17] of 0.91.

`CC(C)NCC(O)c1ccc(O)c(O)c1.NCC(CC(=O)O)c1ccc(Cl)cc1.O=C(O)[C@@H]1CCCC2NCCCC21` (stereo in doubt; form 4) showed a Conversion (Rattus norvegicus) of 2.63%.

`NCC(CC(=O)O)c1ccc(Cl)cc1` (stereo not given) [BACLOFEN] was tested, and the Conversion (Rattus norvegicus) was 0.2%, the Displacement [8] was 15% and the Displacement [9] was 100%.

In the case of `O=C(O)[C@@H]1CCCC2NCCCC21` (stereo in doubt; form 1), the Displacement [6] is reported as < 5%, the inhibition [7] is reported as < 5% and the Displacement [8] is reported as < 10%. For the same compound, the Displacement [9] was < 10%, the Binding affinity (spec bound mg-1) [18] was 55.3 and the Binding affinity (spec bound mg-1) [19] was 31.9.

In the case of `CC(C)NCC(O)c1ccc(O)c(O)c1` (stereo not given) [ISOPROTERENOL], the Conversion (Rattus norvegicus) is reported as 0.84%.

`CC(C)NCC(O)c1ccc(O)c(O)c1.O=C(O)C1CCCC2NCCCC21` (stereo not given) was tested, and the Conversion (Rattus norvegicus) was 0.84%.

`CC(C)NCC(O)c1ccc(O)c(O)c1.O=C(O)[C@@H]1CCCC2NCCCC21` (stereo in doubt; form 2) gave a Conversion (Rattus norvegicus) of 0.86%.

With `O=C(O)[C@@H]1CCCC2NCCCC21` (stereo in doubt; 3) [listing 2 of 2 here] the Tonic-clonic seizure (Mus musculus [20]) was 4, the Tonic-clonic seizure (Mus musculus [1]) was 0 and the Tonic-clonic seizure (Mus musculus [21]) was 0. The Duration of seizure (Mus musculus [3]) was 26.5 min, the Tonic-clonic seizure (Mus musculus [11]) was 5 and the Tonic-clonic seizure (Mus musculus [22]) was 5. For the same compound, the Tonic-clonic seizure (Mus musculus [14]) was 5, the Duration of seizure (Mus musculus [15]) was 9.5 min and the Tonic-clonic seizure (Mus musculus [23]) was 5.

Work on `CC(C)NCC(O)c1ccc(O)c(O)c1.NCC(CC(=O)O)c1ccc(Cl)cc1.O=C(O)[C@@H]1CCCC2NCCCC21` (stereo in doubt; form 1) yielded a Conversion (Rattus norvegicus) of 2.59%.
